Reference: ChEMBL document CHEMBL3351667, “A chemical tuned strategy to develop novel irreversible EGFR-TK inhibitors with improved safety and pharmacokinetic profiles” (J Med Chem, 2014)
pIC50: −log10 of the molar value.

Assays:
Mus musculus [1] = test: Apparent volume of distribution in BALB/c mouse at 5 mg/kg, po after 24 hrs by LC/MS/MS method; type: ADME, organism-based; set-up: dose 5 mg/kg, route oral; details: in vivo
hERG (KCNH2) [2] = biological target: T1, hERG (KCNH2) (Homo sapiens, UniProt Q12809); test: Inhibition of human ERG assessed as reduction in channel currents at 1 uM
T1 sequence (Q12809 whole entry): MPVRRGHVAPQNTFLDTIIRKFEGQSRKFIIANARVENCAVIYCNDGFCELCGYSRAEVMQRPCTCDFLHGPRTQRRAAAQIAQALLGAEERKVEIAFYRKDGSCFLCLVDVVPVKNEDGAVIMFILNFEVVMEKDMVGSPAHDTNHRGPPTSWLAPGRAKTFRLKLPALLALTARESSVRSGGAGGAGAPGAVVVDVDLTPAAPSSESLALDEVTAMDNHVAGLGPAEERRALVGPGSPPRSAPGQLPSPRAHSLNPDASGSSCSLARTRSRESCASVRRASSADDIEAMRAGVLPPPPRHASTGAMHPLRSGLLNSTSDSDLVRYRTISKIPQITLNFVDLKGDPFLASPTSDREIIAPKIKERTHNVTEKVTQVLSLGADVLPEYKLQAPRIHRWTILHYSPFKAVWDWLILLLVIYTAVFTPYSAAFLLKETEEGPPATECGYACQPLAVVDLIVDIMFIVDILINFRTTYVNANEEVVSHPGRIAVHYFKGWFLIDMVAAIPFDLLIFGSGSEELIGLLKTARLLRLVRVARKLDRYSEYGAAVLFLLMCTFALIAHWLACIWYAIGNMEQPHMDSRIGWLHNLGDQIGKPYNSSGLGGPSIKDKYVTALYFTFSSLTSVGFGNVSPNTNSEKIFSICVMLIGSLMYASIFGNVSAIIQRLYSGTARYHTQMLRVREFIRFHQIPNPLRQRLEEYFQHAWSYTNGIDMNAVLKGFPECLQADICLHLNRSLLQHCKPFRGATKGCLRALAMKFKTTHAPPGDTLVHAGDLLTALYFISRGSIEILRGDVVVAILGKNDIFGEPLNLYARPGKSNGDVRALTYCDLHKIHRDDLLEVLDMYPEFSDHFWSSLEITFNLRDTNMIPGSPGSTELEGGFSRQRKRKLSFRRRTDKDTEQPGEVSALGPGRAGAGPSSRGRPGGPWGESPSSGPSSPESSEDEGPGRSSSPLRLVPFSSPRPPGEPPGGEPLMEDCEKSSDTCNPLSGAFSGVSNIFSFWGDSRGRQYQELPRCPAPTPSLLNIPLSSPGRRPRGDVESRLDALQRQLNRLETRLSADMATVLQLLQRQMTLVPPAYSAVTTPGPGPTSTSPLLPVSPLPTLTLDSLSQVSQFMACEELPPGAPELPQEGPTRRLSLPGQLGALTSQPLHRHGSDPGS

NCI-H1975 = test: Antitumor activity against human NCI-H1975 cells xenografted in nude mouse assessed as reduction in tumor growth at 30 mg/kg/day, ig relative to untreated control; type: functional; details: route intragastric
[3] = Intrinsic clearance in dog liver microsomes assessed per mg protein at 1 uM in presence of NADPH after 0.5 to 30 mins by LC/MS/MS method; type: ADME, Canis lupus familiaris; details: read-out: CLH
[4] = Intrinsic clearance in rat liver microsomes assessed per mg protein at 1 uM in presence of NADPH after 0.5 to 30 mins by LC/MS/MS method; type: ADME; details: read-out: CLH
[5] = Ratio of drug level in lung to plasma in BALB/c mouse at 30 mg/kg, po after 6 hrs by LC/MS/MS method; type: ADME, organism-based; set-up: dose 30 mg/kg, route oral
How it was run: (§1)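 BALB/c mice received a single oral dose of 30 mg/kg. Drug concentrations in lung, brain and plasma were measured at multiple time points over 6 h. Mean tissue levels are expressed as a lung/plasma/brain ratio, with plasma set to 1.0.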

[6] = AUC (0 to infinity) in BALB/c mouse at 5 mg/kg, po after 24 hrs by LC/MS/MS method; type: ADME, organism-based, Plasma; set-up: time infinity, dose 5 mg/kg, route oral; details: BALB/c, plasma
[7] = Oral bioavailability in BALB/c mouse at 5 mg/kg after 24 hrs by LC/MS/MS method; type: ADME, organism-based; details: in vivo
[8] = Intrinsic clearance in monkey liver microsomes assessed per mg protein at 1 uM in presence of NADPH after 0.5 to 30 mins by LC/MS/MS method; type: ADME, Macaca mulatta; details: rhesus monkey, read-out: CLH
Cytochrome P450 2C19 = Cytochrome P450 2C19 (Homo sapiens, UniProt P33261); test: Inhibition of CYP2C19 in human hepatic microsomes after 20 mins by LC/MS/MS method; type: ADME, Liver
Sequence of Cytochrome P450 2C19 (P33261 whole entry): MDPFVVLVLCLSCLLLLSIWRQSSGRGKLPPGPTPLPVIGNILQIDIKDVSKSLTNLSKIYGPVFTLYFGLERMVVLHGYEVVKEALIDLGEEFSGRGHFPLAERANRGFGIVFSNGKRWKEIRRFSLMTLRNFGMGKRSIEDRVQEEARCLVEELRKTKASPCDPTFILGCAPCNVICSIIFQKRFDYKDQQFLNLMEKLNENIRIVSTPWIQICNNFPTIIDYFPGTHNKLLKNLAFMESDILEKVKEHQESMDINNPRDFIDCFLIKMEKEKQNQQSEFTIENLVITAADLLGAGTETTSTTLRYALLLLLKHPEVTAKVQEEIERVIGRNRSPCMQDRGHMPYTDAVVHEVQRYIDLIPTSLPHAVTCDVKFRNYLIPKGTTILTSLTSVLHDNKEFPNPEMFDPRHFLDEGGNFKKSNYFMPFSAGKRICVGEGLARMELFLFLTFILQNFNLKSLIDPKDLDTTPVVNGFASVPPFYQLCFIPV

A-431 = test: cells; type: functional, cell-based; details: Homo sapiens, A-431, 48 h
[9] = Cmax in BALB/c mouse at 5 mg/kg, po after 24 hrs by LC/MS/MS method; type: ADME, organism-based; set-up: dose 5 mg/kg, route oral; details: in vivo
hERG (KCNH2) [10] = biological target: T1, hERG (KCNH2); test: Inhibition of human ERG assessed as reduction in channel currents at 10 uM
Cytochrome P450 2C9 = Cytochrome P450 2C9 (Homo sapiens, UniProt P11712); test: Inhibition of CYP2C9 in human hepatic microsomes after 20 mins by LC/MS/MS method; type: ADME, Liver
Sequence of Cytochrome P450 2C9 (P11712 whole entry): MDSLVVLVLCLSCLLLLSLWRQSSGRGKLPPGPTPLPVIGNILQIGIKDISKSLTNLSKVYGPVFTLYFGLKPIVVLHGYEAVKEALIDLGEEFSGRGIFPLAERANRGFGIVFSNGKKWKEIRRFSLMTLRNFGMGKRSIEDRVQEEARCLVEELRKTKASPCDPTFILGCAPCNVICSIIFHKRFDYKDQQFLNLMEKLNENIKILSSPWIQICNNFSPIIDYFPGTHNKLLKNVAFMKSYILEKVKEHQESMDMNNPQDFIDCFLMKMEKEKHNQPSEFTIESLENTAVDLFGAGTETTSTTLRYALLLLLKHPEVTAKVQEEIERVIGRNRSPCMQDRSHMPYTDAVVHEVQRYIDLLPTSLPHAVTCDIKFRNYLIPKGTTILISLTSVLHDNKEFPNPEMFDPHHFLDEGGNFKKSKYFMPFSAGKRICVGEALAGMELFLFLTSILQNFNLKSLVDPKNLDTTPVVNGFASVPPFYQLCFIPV

[11] = Intrinsic clearance in human liver microsomes assessed per mg protein at 1 uM in presence of NADPH after 0.5 to 30 mins by LC/MS/MS method; type: ADME; details: read-out: CLH
Cytochrome P450 1A2 = biological target: T2, Cytochrome P450 1A2 (Homo sapiens, UniProt P05177); test: Inhibition of CYP1A2 in human hepatic microsomes after 20 mins by LC/MS/MS method; type: ADME, Liver
T2 sequence (P05177 whole entry): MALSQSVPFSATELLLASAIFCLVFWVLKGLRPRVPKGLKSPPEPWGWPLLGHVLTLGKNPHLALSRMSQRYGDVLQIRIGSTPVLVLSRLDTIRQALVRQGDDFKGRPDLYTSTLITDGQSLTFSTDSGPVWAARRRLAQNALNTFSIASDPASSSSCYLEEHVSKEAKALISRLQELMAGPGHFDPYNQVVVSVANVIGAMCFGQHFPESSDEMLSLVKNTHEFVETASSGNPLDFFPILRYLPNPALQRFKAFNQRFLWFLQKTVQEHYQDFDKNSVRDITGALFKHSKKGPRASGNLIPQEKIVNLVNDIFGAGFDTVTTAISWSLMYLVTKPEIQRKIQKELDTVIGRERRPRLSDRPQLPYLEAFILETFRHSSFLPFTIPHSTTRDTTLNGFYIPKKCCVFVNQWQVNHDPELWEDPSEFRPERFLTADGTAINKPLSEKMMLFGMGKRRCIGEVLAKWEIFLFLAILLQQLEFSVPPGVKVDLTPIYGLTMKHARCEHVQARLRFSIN

[12] = Ratio of drug level in brain to plasma in BALB/c mouse at 30 mg/kg, po after 6 hrs by LC/MS/MS method; type: ADME, organism-based; set-up: dose 30 mg/kg, route oral; details: read-out: BPR; how it was run: as §1
[13] = Intrinsic clearance in mouse liver microsomes assessed per mg protein at 1 uM in presence of NADPH after 0.5 to 30 mins by LC/MS/MS method; type: ADME; details: read-out: CLH
Cytochrome P450 3A4 = Cytochrome P450 3A4 (Homo sapiens, UniProt P08684); test: Inhibition of CYP3A4 in human hepatic microsomes after 20 mins by LC/MS/MS method; type: ADME, Liver
Sequence of Cytochrome P450 3A4 (P08684 whole entry): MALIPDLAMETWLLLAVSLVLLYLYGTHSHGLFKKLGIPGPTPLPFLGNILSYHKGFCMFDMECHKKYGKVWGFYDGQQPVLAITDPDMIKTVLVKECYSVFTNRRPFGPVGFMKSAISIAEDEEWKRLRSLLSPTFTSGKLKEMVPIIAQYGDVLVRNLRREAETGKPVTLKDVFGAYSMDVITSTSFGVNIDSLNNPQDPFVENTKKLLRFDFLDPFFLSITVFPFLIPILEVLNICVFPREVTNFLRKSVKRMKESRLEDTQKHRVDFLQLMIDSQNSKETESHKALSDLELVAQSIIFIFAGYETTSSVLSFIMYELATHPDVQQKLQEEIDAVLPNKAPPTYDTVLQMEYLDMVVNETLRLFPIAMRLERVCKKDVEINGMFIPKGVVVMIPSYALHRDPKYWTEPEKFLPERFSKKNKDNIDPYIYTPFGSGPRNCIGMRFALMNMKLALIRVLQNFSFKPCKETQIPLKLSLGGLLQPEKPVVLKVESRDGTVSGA

[14] = Apparent clearance in BALB/c mouse at 5 mg/kg, po after 24 hrs by LC/MS/MS method; type: ADME, organism-based; set-up: dose 5 mg/kg, route oral; details: BALB/c, in vivo, read-out: CL(app)
Cytochrome P450 2D6 = Cytochrome P450 2D6 (Homo sapiens, UniProt P10635); test: Inhibition of CYP2D6 in human hepatic microsomes after 20 mins by LC/MS/MS method; type: ADME, Liver
Sequence of Cytochrome P450 2D6 (P10635 whole entry): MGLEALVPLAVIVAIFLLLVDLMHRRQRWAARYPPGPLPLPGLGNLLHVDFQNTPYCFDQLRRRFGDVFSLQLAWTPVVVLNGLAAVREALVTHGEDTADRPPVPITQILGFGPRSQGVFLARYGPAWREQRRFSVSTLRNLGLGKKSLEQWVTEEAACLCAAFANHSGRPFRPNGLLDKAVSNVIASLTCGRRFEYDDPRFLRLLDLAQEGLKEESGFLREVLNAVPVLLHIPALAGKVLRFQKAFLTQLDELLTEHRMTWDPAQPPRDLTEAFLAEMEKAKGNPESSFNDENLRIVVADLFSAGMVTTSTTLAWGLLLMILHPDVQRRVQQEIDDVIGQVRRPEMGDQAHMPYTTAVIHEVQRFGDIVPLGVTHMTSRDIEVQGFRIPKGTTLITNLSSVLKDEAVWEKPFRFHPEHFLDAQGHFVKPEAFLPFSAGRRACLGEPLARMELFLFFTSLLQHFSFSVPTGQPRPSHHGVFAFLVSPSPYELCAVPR

[15] = Cmax in BALB/c mouse at 10 mg/kg, po after 24 hrs by LC/MS/MS method; type: ADME, organism-based; set-up: dose 10 mg/kg, route oral; details: in vivo
Mus musculus [16] = test: (§2) Apparent clearance in BALB/c mouse at 10 mg/kg, po after 24 hrs by LC/MS/MS method; type: ADME, organism-based; set-up: dose 10 mg/kg, route oral; details: in vivo, 24 h
Mus musculus [17] = test: (§3) AUC (0 to infinity) in BALB/c mouse at 10 mg/kg, po after 24 hrs by LC/MS/MS method; type: ADME, organism-based, Plasma; set-up: dose 10 mg/kg, route oral, time infinity; details: in vivo, 24 h
SW-620 = test: Growth inhibition of human SW620 cells at 5 uM; type: functional; details: read-out: GI
Mus musculus [18] = test: Apparent volume of distribution in BALB/c mouse at 10 mg/kg, po after 24 hrs by LC/MS/MS method; type: ADME, organism-based; set-up: dose 10 mg/kg, route oral; details: in vivo
[19] = Oral bioavailability in BALB/c mouse at 10 mg/kg after 24 hrs by LC/MS/MS method; type: ADME, organism-based; details: in vivo
[20] = biological target: Proto-oncogene tyrosine-protein kinase Src (Homo sapiens, UniProt P12931); test: Inhibition of wild type SRC (unknown origin) incubated for 5 mins by HTRF assay
[21] = biological target: RAC-beta serine/threonine-protein kinase (Homo sapiens, UniProt P31751); test: Inhibition of wild type AKT2 (unknown origin) incubated for 5 mins by HTRF assay
[22] = biological target: Receptor-type tyrosine-protein kinase FLT3 (Homo sapiens, UniProt P36888); test: Inhibition of wild type FLT3 (unknown origin) incubated for 5 mins by HTRF assay
[23] = as §2; type: ADME, organism-based; set-up: dose 10 mg/kg, route oral; details: BALB/c, in vivo, read-out: CL(app)
[24] = biological target: Platelet-derived growth factor receptor alpha (Homo sapiens, UniProt P16234); test: Inhibition of wild type PDGFRalpha (unknown origin) incubated for 5 mins by HTRF assay
[25] = biological target: Epidermal growth factor receptor (Homo sapiens, UniProt P00533);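 note: inhibition of wild-type EGFR read out by HTRF, with a 5 min incubation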
[26] = biological target: Platelet-derived growth factor receptor beta (Homo sapiens, UniProt P09619); test: Inhibition of wild type PDGFRbeta (unknown origin) incubated for 5 mins by HTRF assay
[27] = as §3; type: ADME, organism-based, Plasma; set-up: dose 10 mg/kg, route oral, time infinity; details: BALB/c, plasma
[28] = biological target: ALK tyrosine kinase receptor (Homo sapiens, UniProt Q9UM73); test: Inhibition of wild type ALK (unknown origin) incubated for 5 mins by HTRF assay
[29] = biological target: Fibroblast growth factor receptor 2 (Homo sapiens, UniProt P21802); test: Inhibition of wild type FGFR2 (unknown origin) incubated for 5 mins by HTRF assay
[30] = biological target: RAC-alpha serine/threonine-protein kinase (Homo sapiens, UniProt P31749); test: Inhibition of wild type AKT1 (unknown origin) incubated for 5 mins by HTRF assay
Sequence of RAC-alpha serine/threonine-protein kinase (P31749 whole entry): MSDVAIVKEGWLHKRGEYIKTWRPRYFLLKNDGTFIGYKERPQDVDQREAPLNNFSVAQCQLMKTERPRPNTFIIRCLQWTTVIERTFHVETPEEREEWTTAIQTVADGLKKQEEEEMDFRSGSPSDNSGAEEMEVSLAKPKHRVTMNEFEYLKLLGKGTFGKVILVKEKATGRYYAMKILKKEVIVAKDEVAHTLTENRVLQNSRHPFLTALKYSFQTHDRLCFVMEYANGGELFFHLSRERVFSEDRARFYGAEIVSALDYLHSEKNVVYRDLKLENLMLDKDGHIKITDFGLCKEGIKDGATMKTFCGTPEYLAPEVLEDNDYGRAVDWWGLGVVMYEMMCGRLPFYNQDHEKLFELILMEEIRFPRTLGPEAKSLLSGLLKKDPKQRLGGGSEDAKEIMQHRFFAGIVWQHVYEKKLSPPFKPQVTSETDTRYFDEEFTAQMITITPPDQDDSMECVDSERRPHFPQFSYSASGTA

[31] = biological target: Hepatocyte growth factor receptor (Homo sapiens, UniProt P08581); test: Inhibition of wild type c-Met (unknown origin) incubated for 5 mins by HTRF assay
[32] = biological target: Tyrosine-protein kinase SYK (Homo sapiens, UniProt P43405); test: Inhibition of wild type SYK (unknown origin) incubated for 5 mins by HTRF assay
[33] = biological target: Tyrosine-protein kinase ABL1 (Homo sapiens, UniProt P00519); test: Inhibition of wild type ABL (unknown origin) incubated for 5 mins by HTRF assay
Sequence of Tyrosine-protein kinase ABL1 (P00519 whole entry): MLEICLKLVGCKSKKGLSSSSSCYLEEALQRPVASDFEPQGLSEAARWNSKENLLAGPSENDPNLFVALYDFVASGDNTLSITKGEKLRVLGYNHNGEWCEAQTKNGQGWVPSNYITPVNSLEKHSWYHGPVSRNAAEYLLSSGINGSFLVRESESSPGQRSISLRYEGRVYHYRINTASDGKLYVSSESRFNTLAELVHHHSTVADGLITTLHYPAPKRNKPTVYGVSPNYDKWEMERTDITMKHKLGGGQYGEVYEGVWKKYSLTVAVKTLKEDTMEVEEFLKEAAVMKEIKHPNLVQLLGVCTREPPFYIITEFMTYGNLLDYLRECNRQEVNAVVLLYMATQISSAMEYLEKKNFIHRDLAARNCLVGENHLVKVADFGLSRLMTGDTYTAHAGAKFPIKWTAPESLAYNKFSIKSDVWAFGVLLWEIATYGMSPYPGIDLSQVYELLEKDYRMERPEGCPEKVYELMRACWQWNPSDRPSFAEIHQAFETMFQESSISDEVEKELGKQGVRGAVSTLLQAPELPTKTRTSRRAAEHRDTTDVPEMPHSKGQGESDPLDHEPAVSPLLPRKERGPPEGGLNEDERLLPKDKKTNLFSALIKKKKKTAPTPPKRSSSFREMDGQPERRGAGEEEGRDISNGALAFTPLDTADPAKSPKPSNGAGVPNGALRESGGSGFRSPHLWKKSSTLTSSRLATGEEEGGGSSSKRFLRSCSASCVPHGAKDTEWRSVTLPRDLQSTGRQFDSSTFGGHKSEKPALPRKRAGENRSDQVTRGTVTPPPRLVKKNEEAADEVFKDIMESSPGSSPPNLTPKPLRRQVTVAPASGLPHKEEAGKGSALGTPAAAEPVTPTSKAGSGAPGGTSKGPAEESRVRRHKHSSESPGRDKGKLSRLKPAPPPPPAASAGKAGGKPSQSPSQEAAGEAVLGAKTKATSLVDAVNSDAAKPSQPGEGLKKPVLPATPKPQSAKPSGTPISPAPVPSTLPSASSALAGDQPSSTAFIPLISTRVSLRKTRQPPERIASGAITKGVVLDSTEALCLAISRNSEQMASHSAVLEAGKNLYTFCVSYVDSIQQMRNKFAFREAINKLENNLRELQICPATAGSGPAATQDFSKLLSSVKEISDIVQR

[34] = biological target: Tyrosine-protein kinase JAK2 (Homo sapiens, UniProt O60674); test: Inhibition of wild type JAK2 (unknown origin) incubated for 5 mins by HTRF assay
[35] = biological target: Epidermal growth factor receptor (Homo sapiens, UniProt P00533, T790M); type: protein assay

microsomal CLint at 1 µM [3] [µL/min/mg] | microsomal CLint at 1 µM [4] [µL/min/mg] | microsomal CLint at 1 µM [8] [µL/min/mg] | pIC50 (Cytochrome P450 2C19) | pIC50 (Cytochrome P450 2C9) | microsomal CLint at 1 µM [11] [µL/min/mg] | pIC50 (Cytochrome P450 1A2) | microsomal CLint at 1 µM [13] [µL/min/mg] | pIC50 (Cytochrome P450 3A4) | pIC50 (Cytochrome P450 2D6) | Cmax [15] [nM] | Vz (Mus musculus [18]) [L/kg] | bioavailability [19] [%] | SMILES | inhibition at 1 µM (hERG (KCNH2) [2]) [%] | T/C (NCI-H1975) [%] | inhibition at 10 µM (hERG (KCNH2) [10]) [%] | also measured
34 | 11 | 102 | < 5.00 | < 5.00 | 37 | < 5.00 | 31 | < 5.00 | < 5.00 | – | – | – | COc1cc2ncnc(Nc3ccc(F)c(Cl)c3)c2cc1NC(=O)/C(F)=C/CN1CCCCC1 | 0.71 | 67.4 | 11.8 | Vz (Mus musculus [1]): 7.14 L/kg; Kp at 6 h [5]: 20; AUC(0-inf) [6]: 5.1 µM·h; bioavailability [7]: 105%; pIC50 (A-431): 6.34; Cmax [9]: 830 nM; Kp at 6 h [12]: 2.31; CL/F [14]: 40 mL/min/kg
9 | 12 | 24 | – | – | 8 | – | 6 | – | – | 130 | 36.2 | 37.4 | CN(C)C/C=C/C(=O)Nc1cc2c(Nc3ccc(F)c(Cl)c3)ncnc2cc1O[C@H]1CCOC1 [AFATINIB] | – | 30.3 | – | CL(app) (Mus musculus [16]): 270 mL/min/kg; AUC (Mus musculus [17]): 29.4 µM·min; inhibition of growth at 5 µM (SW-620): 78%
194 | 18 | 128 | < 5.00 | < 5.00 | 14 | < 5.00 | 45 | < 5.00 | < 5.00 | 790 | 14 | 98.5 | COc1cc2ncnc(Nc3ccc(F)c(Cl)c3)c2cc1NC(=O)/C(F)=C/CN(C)C | 2.55 | – | 18.4 | pIC50 [20]: 5.76; pIC50 [21]: < 5.00; pIC50 [22]: 5.17; CL/F [23]: 50 mL/min/kg; pIC50 [24]: 5.44; pIC50 [25]: 9.70; pIC50 [26]: 5.68; AUC(0-inf) [27]: 7.67 µM·h; pIC50 [28]: < 5.00; pIC50 [29]: < 5.00; pIC50 [30]: < 5.00; pIC50 [31]: < 5.00; pIC50 [32]: < 5.00; pIC50 [33]: 5.65; pIC50 [34]: < 5.00; pIC50 [35]: 8.18
